A short description of experiment [1]: reduced viability of SK-BR-3 breast cancer cells – cell-based, 24 h, human, pilot screen (AID 572;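 active means viability at or below 10% of carrier control in both of two separate runs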;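 further: compound exposure lasted between 18 and 24 h rather than exactly 24 h; 100% = carrier-treated control wells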). To be noted: SK-BR-3 viability, CellTiter-Glo luminescence, at 10 µM, stronger effect = lower value. (Cellular ATP, detected with luciferase, serves as a proxy for viable cell number.)
Experiment [2] is described as follows: HUVEC growth inhibition – cell-based, human, primary screen (AID 575;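 active means viability at or below 30% in both replicate assays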;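 further: 100% = median of untreated cell wells with 0.1% DMSO on each plate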). As to conditions: HUVEC proliferation, CellTiter-Glo luminescence, 72 h; at 10 µM; stronger effect = lower value. The method, boiled down:
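Test system: primary human umbilical vein endothelial cells. Quantity: 1250 cells/well. Compound: single 10 µM dose, 0.1% DMSO, from 5x medium stock. Timing: 72 h treatment at 37 °C. Detection: ATP-based CellTiter-Glo luminescent read. Benchmarks: vehicle and MePR control wells. Format: 384-well plates coated with collagen.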

The nature of experiment [3]: H69AR cell proliferation blockers – human, duplicate replicates, primary screen (AID 580;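 active means viability at or under a set limit in both replicates, limit being median viability minus 3 SD, cut at about 48% in these data, passing the limit was not always enough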;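 further: 100% = mean luminescence of untreated wells and 0% = no signal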). As to conditions: H69AR lung tumor cells viability, ATP luminescence, 72 h; at 10 µM; stronger effect = lower value.
A short description of experiment [4]: MRP1 drug-resistance reversers in H69AR cells – cell-based, doxorubicin co-treatment, pilot screen (AID 601). As to conditions: CellTiter-Glo, 72 h, at 10 µM; for differential viability (reversal): stronger effect = higher value.
Experiment [5] in a line: yeast transport mutant growth inhibition pilot in 384-well plates, post-Golgi transport modulator project (AID 636; in the data active means inhibition above about 31%). To be noted: absorbance 615 nm, about 18 h, stronger effect = higher value.
Experiment [6] can be described thus: growth suppression of yeast trafficking mutant, preliminary HTS, modulators of trafficking downstream of Golgi apparatus project, 1536-format plate, OD 615 nm (AID 637; in the data active means inhibition above about 30%). As to conditions: yeast transport mutant growth, absorbance 615 nm, 18 h; stronger effect = higher value.
[7] abbreviates: H69AR cells + 2 uM doxorubicin, measured here: viability with 2 uM doxorubicin, stronger effect = lower value.
[8] abbreviates: H69AR cells, compound alone cytotoxicity.

Activity calls are given as the source filed them.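 How the source made its calls, unless noted: active means viability loss from added drug above about 55%, and viability with drug at most 40%, in both replicates (limit read from the data, passing the limit was not always enough); inconclusive means both conditions met in only one replicate; inactive means neither replicate meets both conditions.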

As a reminder, the viability is a read-out of living cells in per cent, often relative to untreated cells. The inhibition is the drop in the measured response relative to a control, in per cent. As for `O=C(Nc1ccc(N2CCOCC2)cc1)Nc1ccc2nc(-c3ccco3)c(-c3ccco3)nc2c1`, the viability in experiment [1] is 71.5% (inactive); in experiment [2], 16.6% (active); in experiment [3] it was 13.5% (active); in experiment [4] (setting [7]) it was 21.6%; in experiment [4] (setting [8]), 13.5%. The differential viability (reversal) in experiment [4] (H69AR cells + 2 uM doxorubicin) was -8.11% (inactive). Also, the inhibition in experiment [5] was -7.73% (inactive); in experiment [6], -1.45% (inactive).

As for `Cc1nnc(SCc2cccc(Oc3ccccc3)c2)n1N`, the viability in experiment [1] was 74% (inactive); in experiment [2] it was 89.3% (inactive); in experiment [3], 99.6% (inactive); in experiment [4] (setting [7]) it was 94.4%; in experiment [4] (setting [8]) it was 99.6%. For the same compound, the differential viability (reversal) in experiment [4] (H69AR cells + 2 uM doxorubicin) is 5.25% (inactive). The inhibition in experiment [5] is -5.89% (inactive); in experiment [6] it was 6.18% (inactive).

Regarding `CC1CCc2c(sc3c2C2=NS(=O)(=O)CCN2C=N3)C1` (stereo not drawn), the viability in experiment [1] is 88.5% (inactive); in experiment [2], 107% (inactive); in experiment [3], 80.6% (inactive); in experiment [4] (setting [7]), 88.2%; in experiment [4] (setting [8]), 80.6%. For the same compound, in experiment [4] (H69AR cells + 2 uM doxorubicin), the differential viability (reversal) was -7.62% (inactive). The inhibition in experiment [5] is -9.73% (inactive); in experiment [6], 3.81% (inactive).

Regarding `CCOC(=O)N1CCC(NC(=O)Cn2ncc3c4ccccc4n(C)c3c2=O)CC1`, the viability in experiment [1] is 114% (inactive); in experiment [2], 116% (inactive); in experiment [3], 97.5% (inactive); in experiment [4] (setting [7]), 105%; in experiment [4] (setting [8]) it was 97.5%. Moreover, in experiment [4] (H69AR cells + 2 uM doxorubicin), the differential viability (reversal) was -7.6% (inactive). Also, the inhibition is -7.43% (inactive) in experiment [5] and -3.27% (inactive) in experiment [6].

For the compound `Cc1cccc(N2C(=O)CC(N(C(=O)c3ccco3)c3cccc(C)c3)C2=O)c1` (stereo not drawn), the viability in experiment [1] was 104% (inactive); in experiment [2] it was 98.8% (inactive); in experiment [3], 98.5% (inactive); in experiment [4] (setting [7]) it was 102%; in experiment [4] (setting [8]) it was 98.5%. Besides, the differential viability (reversal) in experiment [4] (H69AR cells + 2 uM doxorubicin) was -3.33% (inactive). The inhibition in experiment [5] is 0% (inactive); in experiment [6] it was 6.13% (inactive).

For the compound `CC1Oc2ccccc2N(CC(=O)NCc2cccs2)C1=O` (stereo not drawn), the viability is 77% (inactive) in experiment [1]; 98.8% (inactive) in experiment [2]; 108% (inactive) in experiment [3]; 94.5% in experiment [4] (setting [7]); 108% in experiment [4] (setting [8]). Further, in experiment [4] (H69AR cells + 2 uM doxorubicin), the differential viability (reversal) is 13.8% (inactive). The values for the inhibition in experiment [5] and in experiment [6] were -6.71% (inactive) and -0.91% (inactive), respectively.

Turning to `CCn1cnc2sc(C(=O)Nc3ccc4c(c3)OCO4)c(C)c2c1=O`, the viability in experiment [1] was 107% (inactive); in experiment [2], 96.2% (inactive); in experiment [3] it was 94% (inactive); in experiment [4] (setting [7]), 83%; in experiment [4] (setting [8]), 94%. For the same compound, the differential viability (reversal) in experiment [4] (H69AR cells + 2 uM doxorubicin) is 11% (inactive). Besides, the inhibition in experiment [5] was -8% (inactive); in experiment [6] it was -5.27% (inactive).

`CC(C)OC(=O)CSc1nnc(-c2cccnc2)n1Cc1ccccc1`: the viability in experiment [1] is 86% (inactive); in experiment [2], 105% (inactive); in experiment [3], 89.9% (inactive); in experiment [4] (setting [7]), 80.2%; in experiment [4] (setting [8]), 89.9%. In experiment [4] (H69AR cells + 2 uM doxorubicin), the differential viability (reversal) is 9.68% (inactive). Besides, the results for the inhibition in experiment [5] and in experiment [6] were -5.81% (inactive) and 0.18% (inactive), respectively.

With `CC(NC(=O)NC12CC3CC(CC(C3)C1)C2)C1CCCO1` (stereo not drawn), the viability in experiment [1] is 80% (inactive); in experiment [2], 103% (inactive); in experiment [3], 103% (inactive); in experiment [4] (setting [7]) it was 93.4%; in experiment [4] (setting [8]), 103%. Besides, the differential viability (reversal) in experiment [4] (H69AR cells + 2 uM doxorubicin) is 10.1% (inactive). For the same compound, the inhibition in experiment [5] was -3.7% (inactive); in experiment [6], 1.27% (inactive).

In the case of `C[N+](C)(C)CCOP(=O)([O-])OC[C@H](O)CO`, the viability in experiment [1] was 100% (inactive); in experiment [2], 99.1% (inactive); in experiment [3], 96% (inactive); in experiment [4] (setting [7]), 95%; in experiment [4] (setting [8]), 96%. Besides, the differential viability (reversal) in experiment [4] (H69AR cells + 2 uM doxorubicin) was 0.95% (inactive). The inhibition in experiment [5] was -2.99% (inactive); in experiment [6] it was -5.17% (inactive).

As to `O=C(CN1CCCN(S(=O)(=O)c2ccc(F)cc2)CC1)Nc1ccccc1Br`, the viability in experiment [1] is 84% (inactive); in experiment [2], 87.7% (inactive); in experiment [3] it was 76.3% (inactive); in experiment [4] (setting [7]), 83.5%; in experiment [4] (setting [8]), 76.3%. Besides, in experiment [4] (H69AR cells + 2 uM doxorubicin), the differential viability (reversal) was -7.18% (inactive). The inhibition in experiment [5] is 1.17% (inactive); in experiment [6], -1.48% (inactive).

With `CCOCC(=O)Nc1c(C(=O)Nc2ccc(OC)cc2OC)oc2ccccc12`, the viability is 65.5% (inactive) in experiment [1]; 50.9% (inactive) in experiment [2]; 48% (active) in experiment [3]; 48.3% in experiment [4] (setting [7]); 48% in experiment [4] (setting [8]). Further, the differential viability (reversal) in experiment [4] (H69AR cells + 2 uM doxorubicin) was -0.305% (inactive). In addition, the inhibition was -6.62% (inactive) in experiment [5] and -3.77% (inactive) in experiment [6].

Turning to `Cc1nccn1CCCN1C(=O)OC2(CCCCC2)C1(C)O` (stereo not drawn), the viability in experiment [1] is 90% (inactive); in experiment [2], 88.1% (inactive); in experiment [3], 98.5% (inactive); in experiment [4] (setting [7]), 102%; in experiment [4] (setting [8]), 98.5%. Further, the differential viability (reversal) in experiment [4] (H69AR cells + 2 uM doxorubicin) was -3.27% (inactive). The figures for the inhibition in experiment [5] and in experiment [6] were -7.53% (inactive) and -1.29% (inactive), respectively.

Turning to `COCCCN1C(=O)C(O)=C(C(C)=O)C1c1ccccn1` (stereo not drawn), the viability in experiment [1] is 106% (inactive); in experiment [2], 102% (inactive); in experiment [3] it was 86.6% (inactive); in experiment [4] (setting [7]), 85.9%; in experiment [4] (setting [8]), 86.6%. Also, the differential viability (reversal) in experiment [4] (H69AR cells + 2 uM doxorubicin) is 0.675% (inactive). Besides, the inhibition in experiment [5] is -3.73% (inactive); in experiment [6], -1.45% (inactive).

Consider `O=C(NCCO)c1cc2ccccc2cc1O`, for which the viability in experiment [1] was 104% (inactive); in experiment [2], 110% (inactive); in experiment [3] it was 97% (inactive); in experiment [4] (setting [7]), 115%; in experiment [4] (setting [8]), 97%. For the same compound, in experiment [4] (H69AR cells + 2 uM doxorubicin), the differential viability (reversal) is -17.9% (inactive). Moreover, the inhibition was -3.25% (inactive) in experiment [5] and 4.43% (inactive) in experiment [6].

Regarding `Cc1[nH]nc2c1C(c1ccc(F)cc1)C1=C(CC(C)(C)CC1=O)N2` (stereo not drawn), the viability in experiment [1] is 126% (inactive); in experiment [2], 102% (inactive); in experiment [3], 87.4% (inactive); in experiment [4] (setting [7]) it was 87.8%; in experiment [4] (setting [8]) it was 87.4%. Further, the differential viability (reversal) in experiment [4] (H69AR cells + 2 uM doxorubicin) was -0.39% (inactive). For the same compound, the inhibition in experiment [5] was -5.14% (inactive); in experiment [6], 3.97% (inactive).

The record behind these values is PubChem BioAssay.
